Results: ChEMBL document CHEMBL1123464, “Analogues of platelet activating factor. 5. Multiple oxygen substitution of the alkoxy chain” (J Med Chem, 1986)

Key:
[1] = species on record: Oryctolagus cuniculus; test: Compound was evaluated in rabbit-platelet rich plasma (PRP) for the maximum aggregation response observed at 1.9*10e-4 molar concentration; type: functional
[2] = Ratio value is (MAPB/platelet EC50)*10e-8; type: functional
How it was run: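 Selectivity index: intravenous hypotensive dose (SHR, 50 mmHg MABP drop) divided by rabbit PRP aggregation EC50; compared against racemic C16-PAF standard to judge separation of hypotensive and aggregatory effects.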

[3] = test system: Rattus norvegicus; test: Compound was evaluated in spontaneous hypertensive rats (SHR) for the intravenous dose required to decrease mean arterial blood pressure (MABP) 50 mmHg; type: functional, Artery
How it was run: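 Spontaneously hypertensive rats, intravenous dosing; mean arterial blood pressure monitored; dose lowering MABP by 50 mmHg extrapolated from the dose-response curve.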

[4] = species on record: Oryctolagus cuniculus; test: Compound was evaluated in rabbit-platelet rich plasma (PRP) for the molar concentration required to produce 50% of maximum aggregation; type: functional
How it was run: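 Rabbit platelet-rich plasma; aggregation dose-response curves over 10^-4 to 10^-9 M, two to six replicates per dose level; EC50 is the molar concentration giving 50% of the compound's own maximum aggregation; n counts independent curve determinations.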

[5] = species on record: Oryctolagus cuniculus; test: Compound was evaluated in rabbit-platelet rich plasma (PRP) for the maximum aggregation response observed 6.8*10e-6 molar concentration; type: functional

SMILES	Max aggregation [1]	Ratio [2]	Dose [3] [mg/kg]	EC50 [4] [nM]	Max aggregation [5]
COCCOCCOCCCCCCCCOCC(COP(=O)([O-])OCC[N+](C)(C)C)OC(C)=O (configuration not stated)	67	0.15	0.0805	5300	–
CCCCCCCCCCOCCOCCOCC(COP(=O)([O-])OCC[N+](C)(C)C)OC(C)=O (configuration not stated)	61	0.99	0.0129	130	–
CCCCCCCCCCCCCCCCOCC(COP(=O)([O-])OCC[N+](C)(C)C)OC(C)=O (configuration not stated) [PLATELET ACTIVATING FACTOR]	–	0.47	0.00125	26.5	71
